What was measured:
TLR1/2 = TLR1/2 (Homo sapiens, UniProt O60603+Q15399); assay: Ramos Blue reporter B cell line, Pam3CSK4 stimulation; type: cell-based; details: Ramos cells; up to 10 μM; n = 4, data not shown
In short: (§1)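 Ramos Blue B reporter cells were pre-treated 30 min at 37°C, 5% CO2 with increasing concentrations of test compound or 0.25% v/v DMSO. They were then stimulated with the respective agonist, and reporter activity was read.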

[1] = test system: tumor necrosis factor (TNF) receptor; assay: Ramos Blue reporter B cell line, TNF stimulation; type: cell-based, human; details: Ramos cells; up to 10 μM; n = 4, data not shown
In short: as §1

[2] = test system: human PBMCs, monocytes, neutrophils, human blood; assay: Cell viability in profiling assays; type: cell-based; details: human primary cells; concentrations of up to 10 μM
In short: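 Toxicity counter-screens were run within each primary-cell assay across the test-compound dose range. PBMCs, isolated monocytes and neutrophils were read by CellTiter-Glo. Diluted whole blood was read by ATPlite luminescence.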

TLR7 = target: T1, TLR7 (Homo sapiens, UniProt Q9NYK1); assay: Human whole blood assay, ssRNA-IFN-α; type: cell-based
T1 sequence (Q9NYK1 27-1049): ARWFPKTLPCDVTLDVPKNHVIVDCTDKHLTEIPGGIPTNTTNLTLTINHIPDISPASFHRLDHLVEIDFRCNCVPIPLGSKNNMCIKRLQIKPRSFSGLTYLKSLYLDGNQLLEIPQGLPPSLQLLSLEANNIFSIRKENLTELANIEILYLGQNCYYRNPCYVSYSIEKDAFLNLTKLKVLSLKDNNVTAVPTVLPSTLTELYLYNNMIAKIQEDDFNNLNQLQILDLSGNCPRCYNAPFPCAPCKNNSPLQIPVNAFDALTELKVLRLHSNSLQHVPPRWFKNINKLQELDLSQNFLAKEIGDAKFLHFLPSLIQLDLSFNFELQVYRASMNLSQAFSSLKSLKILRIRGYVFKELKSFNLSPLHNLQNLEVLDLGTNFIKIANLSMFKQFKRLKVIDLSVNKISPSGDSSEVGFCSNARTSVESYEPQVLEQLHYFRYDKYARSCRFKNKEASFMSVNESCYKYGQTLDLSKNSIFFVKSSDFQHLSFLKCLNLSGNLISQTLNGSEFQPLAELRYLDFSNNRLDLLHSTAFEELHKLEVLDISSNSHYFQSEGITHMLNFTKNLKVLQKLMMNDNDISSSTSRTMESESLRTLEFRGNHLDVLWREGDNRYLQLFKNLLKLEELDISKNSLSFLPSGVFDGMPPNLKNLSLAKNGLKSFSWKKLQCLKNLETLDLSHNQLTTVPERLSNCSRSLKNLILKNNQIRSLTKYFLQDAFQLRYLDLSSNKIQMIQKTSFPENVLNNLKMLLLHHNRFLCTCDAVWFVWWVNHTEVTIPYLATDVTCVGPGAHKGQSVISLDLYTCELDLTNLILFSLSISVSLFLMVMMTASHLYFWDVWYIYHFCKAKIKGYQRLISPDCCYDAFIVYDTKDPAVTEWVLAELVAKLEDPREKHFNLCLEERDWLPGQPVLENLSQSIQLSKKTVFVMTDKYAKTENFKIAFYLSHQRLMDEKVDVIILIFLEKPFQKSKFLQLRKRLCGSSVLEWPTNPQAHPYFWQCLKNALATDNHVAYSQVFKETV
In short: (§2)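 Fresh human blood or 129/Sv mouse blood was taken into citrate and diluted 1:1 with RPMI1640. It was pre-incubated 30 min at 37°C, 5% CO2 with increasing concentrations of test compound or 0.25% v/v DMSO (final). Blood was then stimulated with TLR agonists at doses from earlier work, or with R848 (3 μM), and cytokines were quantified. Viability was checked by ATPlite luminescence.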

murine TLR7 = murine TLR7 (Mus musculus, UniProt P58681); assay: Murine whole blood assay, ssRNA-induced IFN-α and TNF; type: cell-based
murine TLR7, sequence (P58681 27-1050): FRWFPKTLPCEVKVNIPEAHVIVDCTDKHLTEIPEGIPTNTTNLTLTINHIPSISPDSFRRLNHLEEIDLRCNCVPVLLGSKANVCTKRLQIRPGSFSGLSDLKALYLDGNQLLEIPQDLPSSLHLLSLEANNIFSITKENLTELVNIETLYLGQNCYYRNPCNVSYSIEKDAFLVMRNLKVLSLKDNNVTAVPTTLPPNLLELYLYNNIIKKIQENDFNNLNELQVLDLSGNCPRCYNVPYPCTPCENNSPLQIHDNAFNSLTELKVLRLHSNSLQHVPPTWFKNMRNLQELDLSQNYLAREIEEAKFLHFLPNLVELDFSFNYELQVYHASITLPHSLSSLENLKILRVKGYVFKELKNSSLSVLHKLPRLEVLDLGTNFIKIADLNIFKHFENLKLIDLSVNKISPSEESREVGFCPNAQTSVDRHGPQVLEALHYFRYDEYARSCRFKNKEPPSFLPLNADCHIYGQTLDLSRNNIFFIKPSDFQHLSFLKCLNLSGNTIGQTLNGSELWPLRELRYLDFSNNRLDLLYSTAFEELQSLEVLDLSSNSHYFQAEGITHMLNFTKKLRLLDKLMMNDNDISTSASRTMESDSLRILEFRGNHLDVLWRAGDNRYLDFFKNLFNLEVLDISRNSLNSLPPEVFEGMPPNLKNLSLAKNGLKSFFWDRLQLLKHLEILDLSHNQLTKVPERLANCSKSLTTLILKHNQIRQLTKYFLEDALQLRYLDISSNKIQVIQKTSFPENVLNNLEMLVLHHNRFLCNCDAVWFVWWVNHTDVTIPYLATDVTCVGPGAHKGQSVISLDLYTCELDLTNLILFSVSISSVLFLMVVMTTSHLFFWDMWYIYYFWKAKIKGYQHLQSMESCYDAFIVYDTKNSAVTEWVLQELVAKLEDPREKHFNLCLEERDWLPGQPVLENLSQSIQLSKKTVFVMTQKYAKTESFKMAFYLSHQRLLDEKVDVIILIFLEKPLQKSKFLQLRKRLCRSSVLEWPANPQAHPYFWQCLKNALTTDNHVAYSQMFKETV
In short: as §2

TLR9 = TLR9 (Mus musculus, UniProt Q9EQU3); assay: Murine whole blood assay, ODN-IFN-α; type: cell-based
TLR9, sequence (Q9EQU3 26-1032): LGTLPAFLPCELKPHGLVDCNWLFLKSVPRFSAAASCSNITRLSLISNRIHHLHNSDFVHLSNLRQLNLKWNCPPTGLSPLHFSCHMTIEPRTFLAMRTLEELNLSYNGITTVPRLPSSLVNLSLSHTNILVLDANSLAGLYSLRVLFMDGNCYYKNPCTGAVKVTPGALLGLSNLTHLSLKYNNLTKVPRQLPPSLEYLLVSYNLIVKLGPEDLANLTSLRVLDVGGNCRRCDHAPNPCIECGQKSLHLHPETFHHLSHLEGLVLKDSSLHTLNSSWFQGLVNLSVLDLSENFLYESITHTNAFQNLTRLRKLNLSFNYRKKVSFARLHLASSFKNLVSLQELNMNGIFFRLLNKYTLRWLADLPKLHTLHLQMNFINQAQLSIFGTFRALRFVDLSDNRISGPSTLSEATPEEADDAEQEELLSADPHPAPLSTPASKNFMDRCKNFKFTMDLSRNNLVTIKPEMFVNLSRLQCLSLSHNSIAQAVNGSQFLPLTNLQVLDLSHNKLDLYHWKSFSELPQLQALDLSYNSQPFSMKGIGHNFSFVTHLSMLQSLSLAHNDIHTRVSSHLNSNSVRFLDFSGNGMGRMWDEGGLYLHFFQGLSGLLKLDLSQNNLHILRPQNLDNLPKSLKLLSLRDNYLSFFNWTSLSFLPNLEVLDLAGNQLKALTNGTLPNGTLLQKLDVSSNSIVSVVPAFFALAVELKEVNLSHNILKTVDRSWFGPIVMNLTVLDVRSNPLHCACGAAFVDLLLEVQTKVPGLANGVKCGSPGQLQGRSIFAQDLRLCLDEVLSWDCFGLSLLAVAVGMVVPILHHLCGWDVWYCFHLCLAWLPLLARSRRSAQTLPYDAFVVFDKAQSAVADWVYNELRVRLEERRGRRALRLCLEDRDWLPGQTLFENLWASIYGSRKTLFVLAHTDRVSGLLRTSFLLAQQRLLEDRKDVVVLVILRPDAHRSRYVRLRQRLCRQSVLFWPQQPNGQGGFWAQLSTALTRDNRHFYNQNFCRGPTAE
In short: as §2

TLR7/8 = TLR7/8 (Homo sapiens, UniProt Q9NR97); assay: Human neutrophil ROS production, R848 stimulation; type: cell-based
TLR7/8, sequence (Q9NR97 27-1041): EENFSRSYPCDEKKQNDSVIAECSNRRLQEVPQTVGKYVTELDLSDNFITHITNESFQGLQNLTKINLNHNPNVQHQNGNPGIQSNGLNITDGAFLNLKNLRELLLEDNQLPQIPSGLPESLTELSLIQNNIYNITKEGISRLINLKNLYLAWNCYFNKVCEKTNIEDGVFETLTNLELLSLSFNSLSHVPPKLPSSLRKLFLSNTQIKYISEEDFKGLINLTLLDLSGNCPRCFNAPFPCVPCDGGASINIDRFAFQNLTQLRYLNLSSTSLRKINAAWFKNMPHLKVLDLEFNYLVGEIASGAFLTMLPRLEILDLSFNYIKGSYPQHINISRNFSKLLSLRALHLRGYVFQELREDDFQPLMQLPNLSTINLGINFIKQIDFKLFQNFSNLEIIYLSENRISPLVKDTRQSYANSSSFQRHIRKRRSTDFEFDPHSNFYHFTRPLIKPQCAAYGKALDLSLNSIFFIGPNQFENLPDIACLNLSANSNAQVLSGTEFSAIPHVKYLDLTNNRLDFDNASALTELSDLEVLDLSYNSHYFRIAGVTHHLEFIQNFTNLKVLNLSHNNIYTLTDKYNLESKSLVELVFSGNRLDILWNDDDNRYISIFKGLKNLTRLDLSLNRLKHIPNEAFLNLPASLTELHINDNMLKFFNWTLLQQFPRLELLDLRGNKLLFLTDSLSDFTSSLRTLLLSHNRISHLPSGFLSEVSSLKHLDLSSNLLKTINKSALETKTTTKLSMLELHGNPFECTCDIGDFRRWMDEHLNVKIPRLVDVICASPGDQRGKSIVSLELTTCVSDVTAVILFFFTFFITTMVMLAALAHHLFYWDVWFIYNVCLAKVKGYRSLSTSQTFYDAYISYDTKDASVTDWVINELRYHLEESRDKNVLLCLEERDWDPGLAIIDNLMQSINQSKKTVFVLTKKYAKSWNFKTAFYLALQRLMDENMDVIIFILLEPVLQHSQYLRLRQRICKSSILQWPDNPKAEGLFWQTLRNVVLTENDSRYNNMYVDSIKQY

[3] = test system: PMA-mediated ROS secretion from neutrophils; assay: Human neutrophil ROS production, PMA stimulation; type: cell-based
In short: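 Cells were pre-treated 30 min with increasing concentrations of test compound or 0.1% v/v DMSO. They were then stimulated 30 min at 37°C, 5% CO2 with TL8-506 or PMA (50 ng/mL). ROS was detected with 2 μM dihydrorhodamine for 15 min at 37°C and read by flow cytometry. Signals were normalized to vehicle; viability was checked by CellTiter-Glo.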

[4] = test system: SLE immune-complex-driven IFN-α response in PBMCs; assay: IFN-α release from PBMCs stimulated with SLE patient sera immune complexes; type: cell-based, human; details: PBMCs
[5] = test system: immune-complex stimulated ISG panel in PBMCs; assay: Five-gene ISG panel in PBMCs stimulated with SLE immune complexes; type: cell-based, human; details: MHV370 0.1 μM
In short: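 PBMCs were pre-treated 30 min with test compound, HCQ or 0.1% DMSO, then stimulated 20 h with SLE serum pre-complexed with U-937 necrotic extract. RNA was extracted and ISGs quantified by qRT-PCR with the 2−ΔΔCt method against 18S rRNA, using biological replicates. Global ISG induction was derived by normalizing each ISG's relative induction to 100%.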

NZB/W F1 mice = assay: Mouse NZB/W F1 model of lupus, MHV370 in food; type: in vivo
In short: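 NZB/W F1 mice entered at 23 weeks and were randomized into groups of 14 (mean proteinuria 0.1–0.5 mg/mL). They were dosed with test compound in food. Weight was recorded twice weekly; proteinuria weekly by quantitative protein assay (BSA standard). Serum IgG autoantibodies were measured by ELISA at 1:100 or 1:300, with DWEYS peptide for NMDAR, HRP anti-IgG (1:10′000) and TMB. Kidney IgG was stained by IHC; positive/total area was averaged over ten sections per mouse.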

[6] = 0.1% MHV370 in food, kidney histology
[7] = MHV370-laced food, at termination

TLR1/2, sequence (Q15399 25-786): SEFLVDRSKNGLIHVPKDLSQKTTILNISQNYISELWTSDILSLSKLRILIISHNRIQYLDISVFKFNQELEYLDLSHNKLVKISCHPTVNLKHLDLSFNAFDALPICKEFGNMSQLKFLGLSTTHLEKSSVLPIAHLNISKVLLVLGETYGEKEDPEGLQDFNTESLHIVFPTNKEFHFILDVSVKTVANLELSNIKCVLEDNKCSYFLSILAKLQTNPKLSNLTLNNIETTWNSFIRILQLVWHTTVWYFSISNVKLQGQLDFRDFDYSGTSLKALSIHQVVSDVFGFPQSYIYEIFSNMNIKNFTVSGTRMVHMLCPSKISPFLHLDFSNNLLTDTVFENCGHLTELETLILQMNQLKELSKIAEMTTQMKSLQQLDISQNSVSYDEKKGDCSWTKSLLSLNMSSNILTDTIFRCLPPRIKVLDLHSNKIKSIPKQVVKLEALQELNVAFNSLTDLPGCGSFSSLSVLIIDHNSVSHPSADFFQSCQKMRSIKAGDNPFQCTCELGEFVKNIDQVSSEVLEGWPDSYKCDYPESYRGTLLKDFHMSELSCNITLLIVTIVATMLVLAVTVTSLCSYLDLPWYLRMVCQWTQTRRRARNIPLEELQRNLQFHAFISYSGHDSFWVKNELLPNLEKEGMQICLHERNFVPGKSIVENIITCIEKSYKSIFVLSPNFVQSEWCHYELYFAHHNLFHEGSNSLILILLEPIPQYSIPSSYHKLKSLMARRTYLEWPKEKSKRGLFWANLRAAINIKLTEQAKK
TLR1/2, sequence (O60603 21-784): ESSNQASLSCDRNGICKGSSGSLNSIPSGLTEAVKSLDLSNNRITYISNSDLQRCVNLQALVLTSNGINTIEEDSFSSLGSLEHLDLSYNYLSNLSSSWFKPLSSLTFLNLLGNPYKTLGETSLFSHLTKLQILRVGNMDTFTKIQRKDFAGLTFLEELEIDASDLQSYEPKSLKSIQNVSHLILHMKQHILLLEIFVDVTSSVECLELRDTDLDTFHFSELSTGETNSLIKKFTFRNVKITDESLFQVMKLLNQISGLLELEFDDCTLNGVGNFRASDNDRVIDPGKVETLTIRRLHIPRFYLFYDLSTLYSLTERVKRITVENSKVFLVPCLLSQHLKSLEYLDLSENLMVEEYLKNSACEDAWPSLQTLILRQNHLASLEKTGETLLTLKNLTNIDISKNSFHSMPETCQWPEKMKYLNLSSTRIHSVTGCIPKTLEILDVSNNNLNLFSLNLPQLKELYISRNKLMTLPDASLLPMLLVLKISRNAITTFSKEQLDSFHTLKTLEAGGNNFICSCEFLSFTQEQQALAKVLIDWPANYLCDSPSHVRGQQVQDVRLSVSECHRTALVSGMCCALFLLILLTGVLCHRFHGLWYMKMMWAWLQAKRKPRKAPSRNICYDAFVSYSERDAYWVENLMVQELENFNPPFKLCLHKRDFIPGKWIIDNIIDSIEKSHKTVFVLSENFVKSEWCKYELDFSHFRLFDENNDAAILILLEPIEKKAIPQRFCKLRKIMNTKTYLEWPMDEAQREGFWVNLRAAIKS

Structure (SMILES): Cc1cc(N2CCc3c(c(C)nn3CC34CCC(NC(=O)[C@@H]5COCCN5)(CC3)CC4)C2)c2cnn(C)c2n1 [MHV370, (S)-N-(4-((5-(1,6-dimethyl-1H-pyrazolo[3,4-b]pyridin-4-yl)-3-methyl-4,5,6,7-tetrahydro-1H-pyrazolo[4,3-c]pyridin-1-yl)methyl)bicyclo[2.2.2]octan-1-yl)morpholine-3-carboxamide]
- interference with TLR1/2-driven activity (TLR1/2): did not interfere
- interference with TNF receptor-driven activity [1]: did not interfere
- cell toxicity [2]: did not lead to cell toxicity
- IC50 (TLR7): 8.4 ± 1 nM
- IC50 (murine TLR7; IC50, TLR7 (ssRNA-IFN-α), mouse blood, mean ± SEM (n)): 58 ± 10 nM
- potency on mouse whole blood relative to human whole blood (fold lower) (murine TLR7; mouse vs human whole blood): about 10 fold
- IC50 (TLR9): > 10000 nM
- functional inhibition of TLR9 (TLR9; mouse blood, up to 10 μM): did not show functional inhibition
- IC50 (TLR7/8): 3.8 ± 0.8 nM
- block of ROS production, PMA stimulation [3]: but not with phorbol myristate acetate
- immune-complex-driven responses, sera expressing dsDNA antibodies ([4]; MHV370 0.3 μM): blocked to a much lesser extent
- immune-complex-driven responses, sera positive for RNP/Sm and/or SS-A, or RNP/Sm and/or SS-A plus dsDNA autoantibodies ([4]; MHV370 0.3 μM): completely blocked
- IFN-α suppression, MHV370 added to HCQ ([4]; MHV370 1–10 nM combined with variable concentrations of HCQ, SLE immune complexes): almost complete suppression
- expression of a five-panel ISG signature [5]: strongly suppressed
- inhibition of proteinuria at low dose (NZB/W F1 mice; 0.01% MHV370 in food): already achieved
- IgG deposits in the glomeruli (NZB/W F1 mice; [6]): reduced
- glomerulopathy (NZB/W F1 mice; [6]): reduced
- infiltration of kidneys with CD45R+ B cells (NZB/W F1 mice; [6]): reduced
- infiltration of kidneys with CD138+ plasma cells (NZB/W F1 mice; [6]): reduced
- proteinuria (NZB/W F1 mice; MHV370-laced food): effectively prevented
- blood urea nitrogen (BUN) (NZB/W F1 mice; [7]): moderately reduced
- serum levels of CXCL13 (NZB/W F1 mice; [7]): significantly reduced
- IgG autoantibody levels against NMDAR (NZB/W F1 mice; serum at termination): reduced
- IgG autoantibody levels against Smith (Sm) (NZB/W F1 mice; serum at termination): reduced
- IgG autoantibody levels against ribosomal P (RiboP) (NZB/W F1 mice; serum at termination): reduced
- serum antibodies against double-stranded DNA (dsDNA) (NZB/W F1 mice; serum at termination): not reduced
- serum antibodies against histones (NZB/W F1 mice; serum at termination): not reduced
